# Legend:
# [1] = tested on: Mycobacterium tuberculosis; assay: Antimycobacterial activity against drug-sensitive Mycobacterium tuberculosis H37Rv ATCC 27294 after 7 days by microplate alamar blue assay; assay type: functional; settings: H37Rv ATCC 27294, 168 h
# Outline: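 Microplate Alamar Blue Assay against M. tuberculosis H37Rv ATCC 27294, read by fluorescence. MIC was the lowest concentration that reduced fluorescence by >90% relative to the mean of replicate bacterium-only controls.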
# Escherichia coli = assay: Antibacterial activity against Escherichia coli ATCC 25922 after 18 to 24 hrs by NCCLS M100-S11 based assay; assay type: functional
# Klebsiella pneumoniae = assay: Antibacterial activity against Klebsiella pneumoniae 12-1 after 18 to 24 hrs by NCCLS M100-S11 based assay; assay type: functional
# [2] = tested on: Staphylococcus epidermidis; assay: Antibacterial activity against methicillin-sensitive Staphylococcus epidermidis 12-1 after 18 to 24 hrs by NCCLS M100-S11 based assay; assay type: functional
# Staphylococcus aureus [3] = assay: Antibacterial activity against Staphylococcus aureus ATCC 25923 after 18 to 24 hrs by NCCLS M100-S11 based assay; assay type: functional
# Pseudomonas aeruginosa = assay: Antibacterial activity against Pseudomonas aeruginosa 12-12 after 18 to 24 hrs by NCCLS M100-S11 based assay; assay type: functional
# Streptococcus pneumoniae = assay: Antibacterial activity against Streptococcus pneumoniae ATCC 49619 after 18 to 24 hrs by NCCLS M100-S11 based assay; assay type: functional
# [4] = tested on: Staphylococcus epidermidis; assay: Antibacterial activity against methicillin-resistant Staphylococcus epidermidis 12-6 after 18 to 24 hrs by NCCLS M100-S11 based assay; assay type: functional
# Outline: (§1)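 Broth MIC set up per NCCLS M100-S11. Plates were incubated at 35 °C for 18–24 h. MIC was the lowest concentration that inhibited visible bacterial growth, i.e. complete growth inhibition.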
# Staphylococcus aureus [5] = assay: Antibacterial activity against methicillin-sensitive Staphylococcus aureus 12-1 after 18 to 24 hrs by NCCLS M100-S11 based assay; assay type: functional
# Staphylococcus aureus [6] = assay: Antibacterial activity against methicillin-resistant Staphylococcus aureus 12-2 after 18 to 24 hrs by NCCLS M100-S11 based assay; assay type: functional; outline: as §1
# [7] = Apparent volume of distribution in rat at 25 mg/kg, po administered as single dose; assay type: ADME, organism-based; settings: in vivo
# Outline: (§2)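 Rats given one oral dose of 25 mg/kg; n = 6 animals, values as mean ± SD. Plasma profile gave Cmax, Tmax, AUC from zero to infinity, elimination half-life, mean residence time, apparent clearance (CL/F) and apparent volume of distribution (Vd/F).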
# Rattus norvegicus [8] = assay: Acute toxicity in rat assessed as mortality at 500 mg/kg, po administered as single dose measured up to 7 days post dose; assay type: organism-based; settings: in vivo, 168 h
# Outline: (§3)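 Single dose given intravenously to mice (50 and 100 mg/kg) or orally to rats (500 and 1000 mg/kg).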
# Rattus norvegicus [9] = assay: Acute toxicity in rat assessed as mortality at 1000 mg/kg, po administered as single dose measured up to 7 days post dose; assay type: organism-based; settings: in vivo, 168 h; outline: as §3
# [10] = AUC (0 to infinity) in rat at 25 mg/kg, po administered as single dose; assay type: ADME, organism-based; parameters: dose 25 mg/kg, route oral, time infinity; settings: in vivo; outline: as §2
# [11] = Cmax in rat at 25 mg/kg, po administered as single dose; assay type: ADME, organism-based; parameters: dose 25 mg/kg, route oral; settings: in vivo; outline: as §2
# [12] = Mean residence time in rat at 25 mg/kg, po administered as single dose; assay type: ADME, organism-based; settings: in vivo; outline: as §2
# Mus musculus = assay: Acute toxicity in mouse assessed as mortality at 50 to 100 mg/kg, iv administered as single dose measured up to 7 days post dose; assay type: organism-based; settings: in vivo, 168 h; outline: as §3
# [13] = Apparent clearance in rat at 25 mg/kg, po administered as single dose; assay type: ADME, organism-based; settings: in vivo; outline: as §2
# [14] = Tmax in rat at 25 mg/kg, po administered as single dose; assay type: ADME, organism-based; settings: in vivo; outline: as §2
# [15] = Half life in rat at 25 mg/kg, po administered as single dose; assay type: ADME, organism-based; settings: in vivo; outline: as §2
compound,measurement,setting,value
Cc1ccn2c(C(=O)NCCOc3ccccc3[N+](=O)[O-])c(C)nc2c1,MIC90,[1],0.5 µg/mL
Cc1ccc2nc(C)c(C(=O)NCCOc3ccc(Cl)cc3)n2c1,MIC,Escherichia coli,> 32 µg/mL
same,MIC,Klebsiella pneumoniae,> 32 µg/mL
same,MIC,[2],> 32 µg/mL
same,MIC,Staphylococcus aureus [3],> 32 µg/mL
same,MIC,Pseudomonas aeruginosa,> 32 µg/mL
same,MIC90,[1],0.03 µg/mL
same,MIC,Streptococcus pneumoniae,> 32 µg/mL
same,MIC,[4],> 32 µg/mL
same,MIC,Staphylococcus aureus [5],> 32 µg/mL
same,MIC,Staphylococcus aureus [6],> 32 µg/mL
Cc1ccc(OCCNC(=O)c2c(C)nc3cc(C)ccn23)cc1,MIC90,[1],0.673 µg/mL
Cc1ccn2c(C(=O)NCCOc3ccc(Br)cc3)c(C)nc2c1,MIC90,[1],0.463 µg/mL
Cc1ccc(OCCNC(=O)c2c(C)nc3ccc(C)cn23)cc1,MIC90,[1],0.204 µg/mL
COc1ccccc1OCCNC(=O)c1c(C)nc2cc(C)ccn12,MIC90,[1],2 µg/mL
Cc1ccc2nc(C)c(C(=O)NCCNc3ccc(Br)cc3)n2c1,MIC90,[1],0.25 µg/mL
Cc1ccn2c(C(=O)NCCOc3ccccc3)c(C)nc2c1,MIC90,[1],0.935 µg/mL
Cc1cccc(OCCNC(=O)c2c(C)nc3cc(C)ccn23)c1,MIC90,[1],0.329 µg/mL
Cc1ccn2c(C(=O)NCCOc3ccc(-c4ccccc4)cc3)c(C)nc2c1,MIC90,[1],0.518 µg/mL
Cc1ccn2c(C(=O)NCCOc3ccc(Cl)cc3)c(C)nc2c1,MIC90,[1],2 µg/mL
Cc1cccc(OCCNC(=O)c2c(C)nc3ccc(C)cn23)c1,MIC,Escherichia coli,> 32 µg/mL
same,MIC,Klebsiella pneumoniae,> 32 µg/mL
same,MIC,[2],> 32 µg/mL
same,MIC,Staphylococcus aureus [3],> 32 µg/mL
same,MIC,Pseudomonas aeruginosa,> 32 µg/mL
same,MIC90,[1],0.029 µg/mL
same,MIC,Streptococcus pneumoniae,> 32 µg/mL
same,MIC,[4],> 32 µg/mL
same,MIC,Staphylococcus aureus [5],> 32 µg/mL
same,MIC,Staphylococcus aureus [6],> 32 µg/mL
Cc1ccc2nc(C)c(C(=O)NCCOc3ccc(Br)cc3)n2c1,Vd/F,[7],186 L/kg
same,MIC,Escherichia coli,> 32 µg/mL
same,Activity,Rattus norvegicus [8],Non-Toxic
same,MIC,Klebsiella pneumoniae,> 32 µg/mL
same,Activity,Rattus norvegicus [9],Non-Toxic
same,AUC(0-inf),[10],288 ng·h/mL
same,Cmax,[11],225 ng/mL
same,MIC,[2],> 32 µg/mL
same,MIC,Staphylococcus aureus [3],> 32 µg/mL
same,MRT,[12],1.6 h
same,MIC,Pseudomonas aeruginosa,> 32 µg/mL
same,Activity,Mus musculus,Non-Toxic
same,MIC90,[1],0.027 µg/mL
same,MIC,Streptococcus pneumoniae,> 32 µg/mL
same,CL/F,[13],1440 mL/min/kg
same,Tmax,[14],0.5 h
same,MIC,[4],> 32 µg/mL
same,MIC,Staphylococcus aureus [5],> 32 µg/mL
same,half-life,[15],1.5 h
same,MIC,Staphylococcus aureus [6],> 32 µg/mL
COc1ccccc1OCCNC(=O)c1c(C)nc2ccc(C)cn12,MIC90,[1],0.401 µg/mL
COc1ccc(OCCNC(=O)c2c(C)nc3cc(C)ccn23)cc1,MIC90,[1],2 µg/mL

# From ChEMBL document CHEMBL3864185, “Identification of N-(2-Phenoxyethyl)imidazo[1,2-a]pyridine-3-carboxamides as New Antituberculosis Agents” (ACS Med Chem Lett, 2016)
